This note sets out measurements from ChEMBL document CHEMBL1140872, “Discovery of a potent and selective inhibitor for human carbonyl reductase 1 from propionate scanning applied to the macrolide zearalenone” (Bioorg Med Chem, 2009).

Assay [1] addresses T1, Cyclin-G-associated kinase (Homo sapiens) (UniProt O14976).
T1 sequence (whole entry): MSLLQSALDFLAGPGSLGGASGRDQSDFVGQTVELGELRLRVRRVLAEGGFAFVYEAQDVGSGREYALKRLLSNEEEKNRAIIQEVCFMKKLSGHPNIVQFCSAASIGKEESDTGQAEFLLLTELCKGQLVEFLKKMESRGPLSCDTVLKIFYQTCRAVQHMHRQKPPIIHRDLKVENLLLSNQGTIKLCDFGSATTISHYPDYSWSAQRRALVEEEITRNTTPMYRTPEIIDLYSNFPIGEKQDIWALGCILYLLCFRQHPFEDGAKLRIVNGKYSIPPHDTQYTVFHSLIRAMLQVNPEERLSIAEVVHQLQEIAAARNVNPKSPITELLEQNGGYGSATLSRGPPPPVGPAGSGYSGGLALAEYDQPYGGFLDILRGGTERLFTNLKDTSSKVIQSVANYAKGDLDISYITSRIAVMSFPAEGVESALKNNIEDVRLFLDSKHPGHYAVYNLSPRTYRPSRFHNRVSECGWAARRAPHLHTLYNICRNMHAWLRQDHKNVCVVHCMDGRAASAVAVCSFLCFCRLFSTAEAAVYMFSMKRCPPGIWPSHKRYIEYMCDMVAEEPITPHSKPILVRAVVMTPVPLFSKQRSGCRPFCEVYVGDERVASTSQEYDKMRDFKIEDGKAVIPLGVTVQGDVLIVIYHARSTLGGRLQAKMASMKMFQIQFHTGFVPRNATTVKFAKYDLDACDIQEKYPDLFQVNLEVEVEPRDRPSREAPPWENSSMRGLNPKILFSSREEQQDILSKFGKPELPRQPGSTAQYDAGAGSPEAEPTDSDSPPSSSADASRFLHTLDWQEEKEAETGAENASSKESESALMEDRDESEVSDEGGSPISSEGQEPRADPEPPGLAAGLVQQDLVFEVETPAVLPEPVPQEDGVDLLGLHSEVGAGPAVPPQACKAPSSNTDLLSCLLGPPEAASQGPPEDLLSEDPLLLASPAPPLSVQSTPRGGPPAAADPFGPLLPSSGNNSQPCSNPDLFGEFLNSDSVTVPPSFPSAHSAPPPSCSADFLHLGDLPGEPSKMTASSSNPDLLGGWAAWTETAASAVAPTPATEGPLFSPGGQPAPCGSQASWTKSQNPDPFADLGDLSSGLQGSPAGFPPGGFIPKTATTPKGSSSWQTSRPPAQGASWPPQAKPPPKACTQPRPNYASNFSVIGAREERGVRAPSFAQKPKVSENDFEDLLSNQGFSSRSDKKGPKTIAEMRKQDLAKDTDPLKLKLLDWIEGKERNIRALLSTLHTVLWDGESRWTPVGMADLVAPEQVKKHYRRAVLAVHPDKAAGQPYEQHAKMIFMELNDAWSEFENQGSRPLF
Nature of the assay: Binding affinity to human recombinant GAK expressed in Escherichia coli assessed as thermal shift by differential scanning fluorimetry. Summed up: (§1)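 Thermal-shift (DSF) binding assay with purified recombinant catalytic domains or proteins carrying an N- or C-terminal His6 tag or GST fusion. Purity was >95% by SDS/PAGE and identity was confirmed by MS. Protein was at 2 µM final in 10 mM HEPES pH 7.5 and 150 mM NaCl. Tm shift is reported, with 2 °C as the threshold for binding.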

The target in assay [2] is Tyrosine-protein kinase Fes/Fps (Homo sapiens) (UniProt P07332). Nature of the assay: Binding affinity to human recombinant FES expressed in Escherichia coli assessed as thermal shift by differential scanning fluorimetry. The essentials:
as §1

Assay [3] has as its target Heat shock protein HSP90 (Homo sapiens) (UniProt P07900+P08238).
Assay [4] concerns the target Serine/threonine-protein kinase pim-2 (Homo sapiens) (UniProt Q9P1W9). Nature of the assay: Binding affinity to human recombinant PIM2 expressed in Escherichia coli assessed as thermal shift by differential scanning fluorimetry. The essentials: as §1
Assay [5] has as its target T2, Carbonyl reductase [NADPH] 1 (Homo sapiens, UniProt P16152).
T2 sequence (P16152 whole entry): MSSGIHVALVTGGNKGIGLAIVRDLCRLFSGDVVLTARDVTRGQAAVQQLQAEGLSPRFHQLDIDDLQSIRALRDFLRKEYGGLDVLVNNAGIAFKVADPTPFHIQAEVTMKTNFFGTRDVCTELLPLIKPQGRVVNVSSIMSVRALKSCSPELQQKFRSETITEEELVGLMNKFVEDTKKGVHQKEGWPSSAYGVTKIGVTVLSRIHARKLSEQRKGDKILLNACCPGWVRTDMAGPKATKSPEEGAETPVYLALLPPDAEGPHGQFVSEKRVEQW
Nature of the assay: Binding affinity to human recombinant carbonyl reductase 1 expressed in Escherichia coli assessed as NADPH oxidation using isatin as substrate. The essentials: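 Purified recombinant CBR1 (200 nM) and NADPH were added to compound in 50 mM sodium phosphate, pH 6.8, 1 mM MgCl2. NADPH oxidation was followed as the fluorescence decrease at 460 nm (excitation 355 nm). Rates came from linear regression after normalising to the fluorescence rise at injection. Compounds were titrated at two isatin levels, with no-protein background subtracted. Sigmoidal fit gave IC50, then Ki from the isatin concentration.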

Assay [6] has as its target T3, Carbonyl reductase [NADPH] 1 (Homo sapiens) (UniProt P16152).
T3 sequence (whole entry): T2 sequence (P16152 whole entry)
Nature of the assay: Binding affinity to human recombinant carbonyl reductase 1 expressed in Escherichia coli assessed as NADPH oxidation at 200 uM relative to isatin. The essentials:
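Substrate test used 200 nM purified CBR1 and 200 µM NADPH, injected onto compound at 200 µM in 50 mM sodium phosphate pH 6.8 with 1 mM MgCl2. NADPH oxidation was read as the fluorescence decrease at 460 nm (excitation 355 nm). Rate came from linear regression after normalizing to the fluorescence rise on injection. Run in triplicate and expressed as % of the isatin rate.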

Serine/threonine-protein kinase pim-2 (Homo sapiens), sequence (Q9P1W9 whole entry, looked up): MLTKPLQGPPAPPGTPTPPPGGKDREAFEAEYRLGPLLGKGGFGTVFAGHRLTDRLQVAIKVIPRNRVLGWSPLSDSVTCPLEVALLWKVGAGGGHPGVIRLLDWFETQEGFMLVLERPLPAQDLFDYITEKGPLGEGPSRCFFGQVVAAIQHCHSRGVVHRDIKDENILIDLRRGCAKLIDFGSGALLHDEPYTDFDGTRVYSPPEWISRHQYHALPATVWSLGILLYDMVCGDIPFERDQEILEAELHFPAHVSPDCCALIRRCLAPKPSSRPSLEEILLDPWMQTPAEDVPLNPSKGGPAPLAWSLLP
Tyrosine-protein kinase Fes/Fps (Homo sapiens), sequence (P07332 whole entry): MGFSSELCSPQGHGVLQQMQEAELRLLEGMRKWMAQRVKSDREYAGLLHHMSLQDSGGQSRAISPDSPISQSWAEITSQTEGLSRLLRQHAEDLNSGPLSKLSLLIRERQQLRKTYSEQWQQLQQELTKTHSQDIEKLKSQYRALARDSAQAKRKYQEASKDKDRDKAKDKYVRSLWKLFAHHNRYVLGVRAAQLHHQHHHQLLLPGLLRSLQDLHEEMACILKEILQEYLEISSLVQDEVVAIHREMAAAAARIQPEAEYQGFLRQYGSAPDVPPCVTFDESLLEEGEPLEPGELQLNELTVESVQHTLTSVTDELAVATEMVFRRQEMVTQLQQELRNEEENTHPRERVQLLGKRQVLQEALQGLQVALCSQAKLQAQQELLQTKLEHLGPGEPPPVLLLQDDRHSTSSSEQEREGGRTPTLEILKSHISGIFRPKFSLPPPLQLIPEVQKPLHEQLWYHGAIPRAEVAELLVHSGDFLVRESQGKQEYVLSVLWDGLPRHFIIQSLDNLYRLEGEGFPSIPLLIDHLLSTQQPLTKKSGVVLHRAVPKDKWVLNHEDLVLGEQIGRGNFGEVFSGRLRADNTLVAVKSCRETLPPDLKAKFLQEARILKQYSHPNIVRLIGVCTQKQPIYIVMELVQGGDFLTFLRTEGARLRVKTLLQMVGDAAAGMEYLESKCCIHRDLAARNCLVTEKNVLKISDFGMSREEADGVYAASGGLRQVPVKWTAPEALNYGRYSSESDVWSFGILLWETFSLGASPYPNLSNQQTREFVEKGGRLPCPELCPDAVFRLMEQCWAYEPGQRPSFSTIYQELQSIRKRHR

Take `COc1cc2c(c(OC)c1)C(=O)O[C@@H](C)CCC[C@@H](O)[C@@H](C)CC/C=C/2`: the Tm in assay [1], in assay [2], in assay [3] and in assay [4] was less than 2 °C throughout.
For the compound `C[C@@H]1C[C@H]2O[C@@H]2/C=C\C=C\C(=O)Cc2c(Cl)c(O)cc(O)c2C(=O)O1` [RADICICOL], the IC50 in assay [5] turned out to be 3270 nM. In assay [5], the Ki came to 520 nM. Moreover, the Tm in assay [1], in assay [2] and in assay [4] was less than 2 °C in each case.
Regarding `COc1cc(O)c2c(c1)/C=C/CC[C@H](C)C(=O)CCC[C@H](C)OC2=O`, the Tm in assay [1], in assay [2], in assay [3] and in assay [4] was less than 2 °C throughout. Also, the Activity in assay [6] stood at 1.5%.
On to `COc1cc2c(c(OC)c1)C(=O)O[C@@H](C)CCCC(=O)[C@@H](C)CC/C=C/2`, for which the Tm in assay [1], in assay [2], in assay [3] and in assay [4] was less than 2 °C in each case. Moreover, in assay [6], the Activity was determined as 31.3%.
Take `C[C@H]1CCCC(=O)CCC/C=C/c2cc(O)cc(O)c2C(=O)O1`: the Tm in assay [1] is 2.4 °C; in assay [2], less than 2 °C; in assay [3], 2.3 °C; in assay [4] it was 2.6 °C. Further, in assay [6], the Activity stood at 5.7%.
Take `COC1=C2C[C@@H](C)C[C@H](OC)[C@H](O)[C@@H](C)/C=C(\C)[C@H](OC(N)=O)[C@@H](OC)/C=C\C=C(/C)C(=O)NC(=CC1=O)C2=O`: the Tm in assay [1], in assay [2] and in assay [4] was less than 2 °C each time.
In the case of `C[C@H]1CCCC(=O)[C@@H](C)CC/C=C/c2cc(O)cc(O)c2C(=O)O1`, in assay [5], the half-inhibitory concentration (IC50) was found to be 210 nM. Also, the inhibitory constant (Ki) in assay [5] worked out at 40 nM. For the same compound, the Tm in assay [1] was 2.9 °C; in assay [2], less than 2 °C; in assay [3] it was less than 2 °C; in assay [4] it was less than 2 °C.
